These results are taken from ChEMBL document CHEMBL1155156, “In vitro interactions between apricitabine and other deoxycytidine analogues” (Antimicrob Agents Chemother, 2007).

For data set [1], the system named is PBMC. Description: Drug level in human phytohemagglutininin-activated PBMC assessed as apricitabine diphosphate level at 2.6 uM after 24 hrs. The format is ADME, cell-based. The method, boiled down:
(§1)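 Single healthy donor PBMC from Ficoll-type separation with hypotonic erythrocyte lysis, cultured in RPMI 1640 + 10% heat-inactivated FBS and stimulated 72 h with PHA-M 5 μg/ml plus IL-2 10 U/ml. Seeded at 0.75 × 10⁶ cells/ml and exposed 24 h to 2.6 μM ³H-labelled nucleoside alone. Cells washed cold, extracted in 60% methanol, analysed by C18 reverse-phase HPLC (7.5 mM NaH2PO4, pH 6.8) with online radioactivity detection. Parent and MP/DP/TP expressed as μM (1 pmol/10⁶ cells ≈ 1 μM).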

Data set [2] relates to Human immunodeficiency virus 1. Description: Antiviral activity against HIV1 with reverse transcriptase M184V mutation in human phytohemagglutininin-activated PBMC assessed as inhibition of viral replication. The format is functional, organism-based. The method, boiled down:
(§2)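 PBMC from one healthy donor, stimulated 3 days with PHA (5 μg/ml) plus IL-2 (10 U/ml), infected with HIV-1 M184V at MOI 0.02 for 3 h at 37°C, washed, 2 × 10⁵ cells/well into drug-containing medium. Half the medium renewed with drug at day 4. Day 7 supernatant RT activity measured on poly(rA)(dT) with [³H]dTTP. Triplicates.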

In data set [3] the test system is Human immunodeficiency virus. Description: Antiviral activity against HIV in T cells assessed as inhibition of viral replication. The format is functional, organism-based. Particulars: Human immunodeficiency virus 1, T-cell.
For data set [4], the system named is PBMC. Description: Drug level in human phytohemagglutininin-activated PBMC assessed as apricitabine monophosphate level at 2.6 uM after 24 hrs. The format is ADME, cell-based. The procedure, abridged:
as §1

The test system of data set [5] is PBMC. Description: Drug level in human resting PBMC assessed as apricitabine triphosphate level at 2.6 uM after 24 hrs. The data set is classed as ADME, cell-based. The procedure, abridged: (§3)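 Unstimulated PBMC from a single healthy donor, cultured in RPMI 1640 + 10% heat-inactivated FBS, seeded at 1.0 × 10⁶ cells/ml and incubated 24 h with 2.6 μM ³H-labelled nucleoside alone. Cold PBS washes, 60% methanol extraction at −20°C overnight, C18 reverse-phase HPLC (7.5 mM sodium dihydrogen phosphate, pH 6.8) with online radiodetection. Intracellular parent, MP, DP, TP reported as μM (1 pmol/10⁶ cells ≈ 1 μM).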

In data set [6] the test system is PBMC. Description: Drug level in human resting PBMC at 2.6 uM after 24 hrs. The format is ADME, cell-based. The method, boiled down:
as §3

The subject of data set [7] is PBMC. Description: Drug level in human phytohemagglutininin-activated PBMC assessed as apricitabine triphosphate level at 2.6 uM after 24 hrs. The data set is classed as ADME, cell-based. The procedure, abridged: as §1
The test system of data set [8] is Human immunodeficiency virus. Description: Antiviral activity against HIV in PBMCs assessed as inhibition of viral replication. The data set is classed as functional, organism-based. The note with it: Human immunodeficiency virus 1.
Data set [9] concerns PBMC. Description: Drug level in human resting PBMC assessed as apricitabine monophosphate level at 2.6 uM after 24 hrs. The format is ADME, cell-based. The procedure, abridged:
as §3

Data set [10] has as its system PBMC. Description: Drug level in human resting PBMC assessed as apricitabine diphosphate level at 2.6 uM after 24 hrs. The format is ADME, cell-based. The method, boiled down:
as §3

The subject of data set [11] is PBMC. Description: Drug level in human phytohemagglutininin-activated PBMC at 2.6 uM after 24 hrs. The data set is classed as ADME, cell-based. The procedure, abridged:
as §1

Data set [12] has as its system PBMC. Description: Drug level in human resting PBMC assessed as Lamivudine monophosphate level at 2.6 uM after 24 hrs. The data set is classed as ADME, cell-based. The method, boiled down:
as §3

In data set [13] the test system is PBMC. Description: Drug level in human phytohemagglutininin-activated PBMC assessed as Lamivudine diphosphate level at 2.6 uM after 24 hrs. The format is ADME, cell-based. The procedure, abridged:
as §1

The test system of data set [14] is Human immunodeficiency virus 1. Description: Antiviral activity against HIV1 with reverse transcriptase M184V mutation in human phytohemagglutininin-activated PBMC assessed as inhibition of viral replication at 60 uM. The data set is classed as functional. The method, boiled down:
as §2

Data set [15] relates to Human immunodeficiency virus 1. Description: Antiviral activity against HIV1 with reverse transcriptase M184V mutation in human phytohemagglutininin-activated PBMC assessed as inhibition of viral replication at 200 uM. The format is functional. The procedure, abridged:
as §2

The test system of data set [16] is PBMC. Description: Drug level in human phytohemagglutininin-activated PBMC assessed as Lamivudine triphosphate level at 2.6 uM after 24 hrs. The format is ADME, cell-based. The method, boiled down:
as §1

Data set [17] concerns PBMC. Description: Drug level in human phytohemagglutininin-activated PBMC assessed as Lamivudine monophosphate level at 2.6 uM after 24 hrs. The data set is classed as ADME, cell-based. The method, boiled down: as §1
Data set [18] relates to PBMC. Description: Drug level in human resting PBMC assessed as Lamivudine triphosphate level at 2.6 uM after 24 hrs. The data set is classed as ADME, cell-based. The method, boiled down:
as §3

Data set [19] relates to PBMC. Description: Drug level in human resting PBMC assessed as Lamivudine diphosphate level at 2.6 uM after 24 hrs. The data set is classed as ADME, cell-based. The procedure, abridged:
as §3

Broadly, the EC50 is the concentration at which the effect is half-maximal. The EC90 is the point of the concentration-response curve where the effect stands at 90%. As a reminder, the inhibition is how much of the control response was suppressed.

Consider `Nc1ccn([C@H]2CO[C@@H](CO)S2)c(=O)n1` [APRICITABINE], for which the Drug uptake in the data set on PBMC [1] was 0.69 µM; in the data set on PBMC [4] it was 0.23 µM; in the data set with PBMC [5], 0.33 µM; in the data set on PBMC [6], 0.39 µM; in the data set on PBMC [7], 0.54 µM; with PBMC [9], 0.11 µM. Besides, the Drug uptake in the data set with PBMC [10] is 0.58 µM; in the data set with PBMC [11], 1.19 µM. The values for the EC50 in data set [2], in data set [3] and in [8] were 1.9 µM, 1 µM and 0.1 µM, respectively. The EC90 in [2] was found to be 11.9 µM.

With `Nc1ccn([C@@H]2CS[C@H](CO)O2)c(=O)n1` [LAMIVUDINE], the Drug uptake with PBMC [12] was 0.12 µM; with PBMC [13], 1.66 µM; with PBMC [16], 0.66 µM; in the data set on PBMC [6], 0.1 µM; in the data set on PBMC [17], 0.52 µM; in the data set with PBMC [18] it was 0.73 µM. Also, the Drug uptake amounted to 1.01 µM with PBMC [19] and 0.18 µM in the data set with PBMC [11]. Besides, the EC50 in [2] amounted to 68 µM. Further, in data set [14], the inhibition at 60 µM turned out to be 45%. The inhibition at 200 µM in data set [15] came to 45%.
